Active and inactive are the calls of the source. The rule behind the calls is not given here.
Experiments:
PC-3 [1] = experiment: Growth inhibition of human PC3 cells by sulforhodamine B assay; assay type: functional, cell-based
Summary of the method: (§1)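 SRB assay. DU 145 cells were grown in IMEM with 10% FBS and gentamicin, PC-3 in RPMI 1640 with 10% FBS and gentamicin, and HeLa in BME with 10% FBS and gentamicin. Cytotoxicity was read as a fall in cell density below the density at the time of drug addition. Each concentration was tested in triplicate, n = 2–9 independent experiments. IC50 is the concentration giving 50% inhibition of proliferation versus vehicle control, interpolated from a 4-parameter nonlinear regression; mean ± SE.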

DU-145 [2] = experiment: Growth inhibition of human DU145 cells by sulforhodamine B assay; assay type: functional, cell-based; summary of the method: as §1
HeLa [3] = experiment: Growth inhibition of human HeLa cells by sulforhodamine B assay; assay type: functional, cell-based; summary of the method: as §1
A10 = experiment: Growth inhibition of rat A10 cells by sulforhodamine B assay; assay type: cell-based
DU-145 [4] = experiment: Inhibition of colony formation of human DU145 cells incubated for 4 hrs followed by drug wash-out and measured after 14 days post drug wash-out by crystal violet staining based clonogenic assay; assay type: functional, cell-based
Summary of the method: (§2)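 300 DU 145 cells were allowed to adhere, then exposed to vehicle (0.5% DMSO final) or compound for 4 h. Washed with DPBS and regrown in fresh medium. Fixed and stained with 0.5% crystal violet in 10% methanol; colonies counted. Legend states 9 days, methods 14 days. One-way ANOVA with Dunnett's post-hoc test; n = 2–9 experiments.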

HeLa [5] = experiment: Induction of apoptosis in human HeLa cells assessed as increase in PARP cleavage at 10 uM after 24 hrs by immunoblotting method; assay type: functional, cell-based
Summary of the method: (§3)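 HeLa and DU 145 cells were given vehicle, BI2536 (100 nM) or test compounds (10 µM) for 24 h. Lysed with protease inhibitors; equal protein run on SDS-PAGE, transferred to PVDF, and probed for cleaved PARP (1:1000) with actin as loading control; ECL detection.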

DU-145 [6] = experiment: Induction of apoptosis in human DU145 cells assessed as increase in PARP cleavage at 10 uM after 24 hrs by immunoblotting method; assay type: functional, cell-based; summary of the method: as §3
SK-OV-3 [7] = experiment: Growth inhibition of human SKOV3 cells by sulforhodamine B assay; assay type: functional, cell-based
Summary of the method: (§4)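 Isogenic ovarian pair: parental SK-OV-3 and its Pgp-expressing single-cell clone SK-OV-3/MDR-1-M6/6, tested by SRB assay. IC50 is interpolated from a 4-parameter nonlinear regression against vehicle control. Rr = IC50 in M6/6 divided by IC50 in SK-OV-3.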

SK-OV-3 [8] = experiment: Growth inhibition of human SKOV3-MDR1-M6/6 cells by sulforhodamine B assay; assay type: functional, cell-based; summary of the method: as §4
SK-OV-3 [9] = experiment: Resistance index, ratio of IC50 for human SKOV3-MDR1-M6/6 cells to IC50 for human SKOV3 cells; assay type: functional; summary of the method: as §4
PC-3 [10] = experiment: Induction of cell cycle arrest in human PC3 cells at 1.5 uM to 5 uM incubated for 18 hrs by flow cytometry method; assay type: functional, cell-based
Summary of the method: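 PC-3 cells were treated with vehicle (DMSO) or compound for 18 h. Stained with Krishan's reagent (propidium iodide), and DNA content read by flow cytometry for cell cycle distribution.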

Tubulin (Sus scrofa) [11] = target: T1, Tubulin (Sus scrofa) (UniProt P02554+P02550); experiment: Inhibition of porcine tubulin polymerization at 10 to 100 uM incubated for 1 hr by turbidimetry; assay type: protein assay
T1 sequence (P02550 whole entry, looked up): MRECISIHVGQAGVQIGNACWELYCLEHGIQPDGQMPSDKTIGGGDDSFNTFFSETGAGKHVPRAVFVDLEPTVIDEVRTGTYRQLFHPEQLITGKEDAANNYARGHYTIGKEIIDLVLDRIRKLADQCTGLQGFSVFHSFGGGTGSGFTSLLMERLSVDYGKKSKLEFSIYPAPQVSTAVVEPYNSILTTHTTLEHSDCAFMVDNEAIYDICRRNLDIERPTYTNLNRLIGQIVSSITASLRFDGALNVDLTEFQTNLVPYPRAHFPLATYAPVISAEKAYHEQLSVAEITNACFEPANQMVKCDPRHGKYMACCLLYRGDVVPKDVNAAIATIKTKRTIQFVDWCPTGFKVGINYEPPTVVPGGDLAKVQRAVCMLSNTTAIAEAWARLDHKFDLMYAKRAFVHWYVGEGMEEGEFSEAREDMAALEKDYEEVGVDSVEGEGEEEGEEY
T1 sequence (P02554 whole entry, looked up): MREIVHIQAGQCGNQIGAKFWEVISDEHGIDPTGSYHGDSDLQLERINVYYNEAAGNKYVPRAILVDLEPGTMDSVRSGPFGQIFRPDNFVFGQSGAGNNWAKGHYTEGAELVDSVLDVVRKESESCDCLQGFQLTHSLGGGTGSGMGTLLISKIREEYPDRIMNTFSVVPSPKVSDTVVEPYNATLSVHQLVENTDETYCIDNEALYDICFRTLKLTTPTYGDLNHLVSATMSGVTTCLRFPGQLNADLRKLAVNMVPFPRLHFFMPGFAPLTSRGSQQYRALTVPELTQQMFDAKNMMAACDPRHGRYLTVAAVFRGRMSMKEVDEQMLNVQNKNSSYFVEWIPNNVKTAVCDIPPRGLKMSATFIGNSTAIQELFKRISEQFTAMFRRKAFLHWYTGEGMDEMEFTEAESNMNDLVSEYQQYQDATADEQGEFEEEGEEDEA

HeLa [12] = experiment: Induction of monopolar mitotic spindles in human HeLa cells at 10 uM incubated for 18 hrs by indirect immunofluorescence microscopy; assay type: functional, cell-based
Summary of the method: (§5)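 Cells adhered overnight on glass coverslips, then were treated for 18 h. They were fixed in cold methanol (4 °C, 5 min) and blocked with 10% bovine calf serum for 20 min. Stained with monoclonal anti-β-tubulin (1:400, 2 h, 37 °C), then FITC anti-mouse IgG (1:200, 1 h, 37 °C), and 0.1 µg/mL DAPI. Spindles scored by indirect immunofluorescence; BI2536 at 100 nM served as positive control.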

HeLa [13] = experiment: Induction of aberrant bipolar mitotic spindles in human HeLa cells at 10 uM incubated for 18 hrs by indirect immunofluorescence microscopy; assay type: functional, cell-based; summary of the method: as §5
PC-3 [14] = experiment: Induction of monopolar mitotic spindles in human PC3 cells at 10 uM incubated for 18 hrs by indirect immunofluorescence microscopy; assay type: functional, cell-based; summary of the method: as §5
PC-3 [15] = experiment: Induction of aberrant bipolar mitotic spindles in human PC3 cells at 10 uM incubated for 18 hrs by indirect immunofluorescence microscopy; assay type: functional, cell-based; summary of the method: as §5
[16] = target: Serine/threonine-protein kinase PLK1 (Homo sapiens) (UniProt P53350); experiment: Inhibition of PLK1 Thr210 phosphorylation in human HeLa cells at 10 uM by immunoblotting method; assay type: cell-based
Serine/threonine-protein kinase PLK1 (Homo sapiens), sequence (P53350 whole entry): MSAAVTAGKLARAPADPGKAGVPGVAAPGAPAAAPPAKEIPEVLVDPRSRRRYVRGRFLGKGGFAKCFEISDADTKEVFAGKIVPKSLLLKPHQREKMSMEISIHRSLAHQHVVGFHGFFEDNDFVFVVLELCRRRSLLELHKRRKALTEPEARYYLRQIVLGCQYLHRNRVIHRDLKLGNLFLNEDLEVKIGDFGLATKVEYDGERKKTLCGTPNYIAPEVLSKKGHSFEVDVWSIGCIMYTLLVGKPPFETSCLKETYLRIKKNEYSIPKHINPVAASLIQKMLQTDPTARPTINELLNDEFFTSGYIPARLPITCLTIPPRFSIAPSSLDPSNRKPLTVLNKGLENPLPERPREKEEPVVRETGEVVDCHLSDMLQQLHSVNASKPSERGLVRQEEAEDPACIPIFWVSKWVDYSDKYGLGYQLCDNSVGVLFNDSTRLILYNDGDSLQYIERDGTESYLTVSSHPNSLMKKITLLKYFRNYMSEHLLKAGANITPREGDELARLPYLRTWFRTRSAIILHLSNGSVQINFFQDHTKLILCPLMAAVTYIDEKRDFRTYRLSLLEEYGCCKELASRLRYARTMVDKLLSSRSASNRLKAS
Summary of the method: (§6)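 HeLa and DU 145 cells were given vehicle, 100 nM BI 2536 or 10 µM test compounds. Lysed and immunoblotted for total PLK1 and phospho-Thr210-PLK1.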

[17] = target: Serine/threonine-protein kinase PLK1 (Homo sapiens) (UniProt P53350); experiment: Inhibition of PLK1 Thr210 phosphorylation in human DU145 cells at 10 uM by immunoblotting method; assay type: cell-based; conditions: DU-145; summary of the method: as §6
HeLa [18] = experiment: Inhibition of PLK1 protein accumulation in human HeLa cells at 10 uM by immunoblotting method; assay type: functional, cell-based; summary of the method: as §6
DU-145 [19] = experiment: Inhibition of PLK1 protein accumulation in human DU145 cells at 10 uM by immunoblotting method; assay type: functional, cell-based; summary of the method: as §6
HeLa [20] = experiment: Induction of apoptosis in human HeLa cells assessed as increase in PARP cleavage at 100 nM after 24 hrs by immunoblotting method; assay type: functional, cell-based; summary of the method: as §3
DU-145 [21] = experiment: Induction of apoptosis in human DU145 cells assessed as increase in PARP cleavage at 100 nM after 24 hrs by immunoblotting method; assay type: functional, cell-based; summary of the method: as §3
HeLa [22] = experiment: Induction of monopolar mitotic spindles in human HeLa cells at 100 nM incubated for 18 hrs by indirect immunofluorescence microscopy; assay type: functional, cell-based; summary of the method: as §5
PC-3 [23] = experiment: Induction of monopolar mitotic spindles in human PC3 cells at 100 nM incubated for 18 hrs by indirect immunofluorescence microscopy; assay type: functional, cell-based; summary of the method: as §5
HeLa [24] = experiment: Inhibition of PLK1 protein accumulation in human HeLa cells at 100 nM by immunoblotting method; assay type: functional, cell-based; summary of the method: as §6
DU-145 [25] = experiment: Inhibition of PLK1 protein accumulation in human DU145 cells at 100 nM by immunoblotting method; assay type: functional, cell-based; summary of the method: as §6
DU-145 [26] = experiment: Selectivity index, ratio of IC50 for human PC3 cells to IC50 for human DU145 cells; assay type: functional
Summary of the method: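 Ratio of SRB IC50 values from PC-3 and DU 145 prostate cells, each measured by 4-parameter nonlinear regression of triplicate concentration-response data.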

DU-145 [27] = experiment: Inhibition of colony formation of human DU145 cells at 5 to 20 uM incubated for 4 hrs followed by drug wash-out and measured after 9 days post drug wash-out by crystal violet staining based clonogenic assay; assay type: functional, cell-based; summary of the method: as §2
Tubulin (Sus scrofa) [28] = target: T1, Tubulin (Sus scrofa); experiment: Inhibition of porcine tubulin polymerization at 10 uM incubated for 1 hr by turbidimetry; assay type: protein assay
HeLa [29] = experiment: Induction of monopolar mitotic spindles in human HeLa cells at 25 uM incubated for 18 hrs by indirect immunofluorescence microscopy; assay type: functional, cell-based; summary of the method: as §5
HeLa [30] = experiment: Induction of aberrant bipolar mitotic spindles in human HeLa cells at 25 uM incubated for 18 hrs by indirect immunofluorescence microscopy; assay type: functional, cell-based; summary of the method: as §5
PC-3 [31] = experiment: Induction of monopolar mitotic spindles in human PC3 cells at 25 uM incubated for 18 hrs by indirect immunofluorescence microscopy; assay type: functional, cell-based; summary of the method: as §5
PC-3 [32] = experiment: Induction of aberrant bipolar mitotic spindles in human PC3 cells at 25 uM incubated for 18 hrs by indirect immunofluorescence microscopy; assay type: functional, cell-based; summary of the method: as §5
HeLa [33] = experiment: Induction of monopolar mitotic spindles in human HeLa cells at 7.5 uM incubated for 18 hrs by indirect immunofluorescence microscopy; assay type: functional, cell-based; summary of the method: as §5
HeLa [34] = experiment: Induction of aberrant bipolar mitotic spindles in human HeLa cells at 7.5 uM incubated for 18 hrs by indirect immunofluorescence microscopy; assay type: functional, cell-based; summary of the method: as §5
PC-3 [35] = experiment: Induction of monopolar mitotic spindles in human PC3 cells at 7.5 uM incubated for 18 hrs by indirect immunofluorescence microscopy; assay type: functional, cell-based; summary of the method: as §5
PC-3 [36] = experiment: Induction of aberrant bipolar mitotic spindles in human PC3 cells at 7.5 uM incubated for 18 hrs by indirect immunofluorescence microscopy; assay type: functional, cell-based; summary of the method: as §5

IC50 (PC-3 [1])	IC50 (DU-145 [2])	IC50 (HeLa [3])	IC50 (SK-OV-3 [7])	IC50 (SK-OV-3 [8])	inhibition [16]	inhibition [17]	inhibition (Tubulin (Sus scrofa) [28])	Compound	IC50 (A10)	inhibition (DU-145 [4])	Activity (HeLa [5])	Activity (DU-145 [6])	Ratio IC50 (SK-OV-3 [9])	inhibition (HeLa [18])	inhibition (DU-145 [19])	further results
1.7 µM	1.8 µM	1.7 µM	0.57 µM	1.4 µM	inactive	inactive	–	C=C1C(=O)O[C@H]2[C@H]1[C@H](OC(=O)[C@@]1(C)O[C@H]1C)[C@H](OC(C)=O)/C(C(=O)OC)=C\C=C/[C@]1(C)O[C@H]21	1.7 µM	Dose-dependent effect	Active	Active	2.5	inactive	inactive	Activity (PC-3 [10]): inactive; inhibition (Tubulin (Sus scrofa) [11]): Active; Activity (HeLa [12]): Active; Activity (HeLa [13]): Active; Activity (PC-3 [14]): Active; Activity (PC-3 [15]): Active
0.04 µM	0.004 µM	0.0035 µM	0.0062 µM	1.01 µM	–	–	–	CC(=O)O[C@H]1C(=O)[C@@]2(C)[C@H]([C@H](OC(=O)c3ccccc3)[C@]3(O)C[C@H](OC(=O)[C@H](O)[C@@H](NC(=O)c4ccccc4)c4ccccc4)C(C)=C1C3(C)C)[C@]1(OC(C)=O)CO[C@@H]1C[C@@H]2O [PACLITAXEL]	–	–	–	–	162.9	–	–	–
–	–	–	–	–	–	–	–	CC[C@@H]1C(=O)N(C)c2cnc(Nc3ccc(C(=O)NC4CCN(C)CC4)cc3OC)nc2N1C1CCCC1	–	–	–	–	–	–	–	Activity (HeLa [20]): Active; Activity (DU-145 [21]): Active; Activity (HeLa [22]): Active; Activity (PC-3 [23]): Active; inhibition (HeLa [24]): Active; inhibition (DU-145 [25]): Active
0.67 µM	0.18 µM	–	–	–	–	–	–	C=C1C(=O)O[C@H]2[C@H]1[C@H](OC(=O)[C@@]1(C)O[C@H]1C)[C@@H](OC(C)=O)[C@@]1(C(=O)OC)C=CC=C(C)[C@H]21	–	–	–	–	–	–	–	Ratio IC50 (DU-145 [26]): 3.7
8.7 µM	5.9 µM	3.8 µM	1.7 µM	4.4 µM	inactive	inactive	Active	C=C1C(=O)O[C@H]2[C@H]1[C@H](OC(=O)[C@@]1(C)O[C@H]1C)[C@H](OC(C)=O)/C(C(=O)OC)=C\C[C@@H](O)[C@]1(C)O[C@H]21	3 µM	Dose-dependent effect	Active	Active	2.6	inactive	inactive	inhibition (DU-145 [27]): Active; Activity (HeLa [29]): Active; Activity (HeLa [30]): Active; Activity (PC-3 [31]): Active; Activity (PC-3 [32]): Active
3.1 µM	2.6 µM	1.9 µM	0.82 µM	2 µM	inactive	inactive	Active	C=C1C(=O)O[C@H]2[C@H]1[C@H](OC(=O)[C@@]1(C)O[C@H]1C)[C@H](OC(C)=O)/C(C(=O)OC)=C\[C@H]1O[C@H]1[C@]1(C)O[C@H]21	1.1 µM	Dose-dependent effect	Active	Active	2.4	inactive	inactive	Activity (HeLa [33]): Active; Activity (HeLa [34]): Active; Activity (PC-3 [35]): Active; Activity (PC-3 [36]): Active
